# Results from ChEMBL document CHEMBL3808334, “Synthesis and in vitro evaluation of novel triazine analogues as anticancer agents and their interaction studies with bovine serum albumin” (Eur J Med Chem, 2016).
# Tests used:
# 786-0 [1] = test: Growth inhibition of human 786-0 cells assessed as cell growth at 10^-5 M incubated for 48 hrs by sulforhodamine B assay; format: functional; conditions: 786-0, 48 h, read-out: Activity
# Summary of the method: (§1)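 Five-dose assay: five concentrations from 10-fold or ½-log serial dilutions. Cells are plated at 5,000–40,000 per well according to doubling time, grown 24 h, then exposed 48 h at 37 °C, 5% CO₂. Fixed with cold 50% TCA (final addition) for 60 min at 4 °C and stained with 0.4% SRB in 1% acetic acid. Bound dye is solubilized in 10 mM Tris base and read at 515 nm. GI₅₀ is where [(Ti−Tz)/(C−Tz)]×100 = 50, with a time-zero plate as Tz.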
# [2] = Growth inhibition of human OVCAR4 cells assessed as cell growth at 10^-7 M incubated for 48 hrs by sulforhodamine B assay; format: functional; conditions: OVCAR-4, 48 h, read-out: Activity
# [3] = Growth inhibition of human OVCAR3 cells assessed as cell growth at 10^-5 M incubated for 48 hrs by sulforhodamine B assay; format: functional; conditions: OVCAR-3, 48 h, read-out: Activity
# Albumin = Albumin (Bos taurus, UniProt P02769); test: Binding affinity to bovine serum albumin assessed as red shift in emission intensity up to 20 uM by fluorescence spectroscopic analysis relative to control; format: ADME; conditions: cattle, isolated protein
# Albumin, sequence (P02769 whole entry): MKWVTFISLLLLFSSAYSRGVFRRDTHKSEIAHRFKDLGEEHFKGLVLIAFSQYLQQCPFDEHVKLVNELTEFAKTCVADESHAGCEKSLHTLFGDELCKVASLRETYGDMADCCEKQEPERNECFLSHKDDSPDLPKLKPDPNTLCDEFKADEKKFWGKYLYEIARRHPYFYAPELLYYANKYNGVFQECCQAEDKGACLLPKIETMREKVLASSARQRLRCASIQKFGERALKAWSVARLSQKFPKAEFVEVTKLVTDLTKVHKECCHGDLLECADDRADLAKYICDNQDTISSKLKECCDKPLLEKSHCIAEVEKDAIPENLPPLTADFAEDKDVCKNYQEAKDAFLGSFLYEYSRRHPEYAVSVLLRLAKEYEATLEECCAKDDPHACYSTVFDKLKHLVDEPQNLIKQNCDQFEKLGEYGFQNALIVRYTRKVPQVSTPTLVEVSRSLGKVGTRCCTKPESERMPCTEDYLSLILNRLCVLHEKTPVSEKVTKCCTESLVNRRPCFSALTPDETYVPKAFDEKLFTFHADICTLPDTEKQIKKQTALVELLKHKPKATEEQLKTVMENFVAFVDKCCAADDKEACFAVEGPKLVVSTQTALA
# Summary of the method: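 Fluorescence titration of 10 µM BSA in 0.1 M phosphate buffer pH 7.4 with compound at 0–20 µM, diluted from DMSO stocks. Excitation 280 nm, slit 10 nm, 1 cm quartz cell, 300 K. Changes in the 350 nm Trp emission, new bands near 370–373 nm and isoemissive points are read against BSA alone.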
# [4] = Growth inhibition of human SF295 cells assessed as cell growth at 10^-6 M incubated for 48 hrs by sulforhodamine B assay; format: functional; conditions: SF-295, 48 h, read-out: Activity
# CCRF-CEM = test: Growth inhibition of human CCRF-CEM cells assessed as cell growth at 10^-6 M incubated for 48 hrs by sulforhodamine B assay; format: functional; conditions: read-out: Activity
# Summary of the method: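 Leukemia line in the five-dose format: five concentrations from 10-fold or ½-log serial dilutions. Plated at 5,000–40,000 cells per well, preincubated 24 h, then compound added for 48 h at 37 °C, 5% CO₂. Sulforhodamine B absorbance read at 515 nm. Growth is computed against time-zero (Tz) and control (C) readings; GI₅₀ is where [(Ti−Tz)/(C−Tz)]×100 = 50.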
# Malme-3M = test: Growth inhibition of human MALME-3M cells assessed as cell growth at 10^-4 M incubated for 48 hrs by sulforhodamine B assay; format: functional; conditions: read-out: Activity
# 786-0 [5] = test: Growth inhibition of human 786-0 cells assessed as cell growth at 10^-8 M incubated for 48 hrs by sulforhodamine B assay; format: functional; conditions: 786-0, 48 h, read-out: Activity; summary of the method: as §1
# [6] = Growth inhibition of human OVCAR3 cells assessed as cell growth at 10^-7 M incubated for 48 hrs by sulforhodamine B assay; format: functional; conditions: OVCAR-3, 48 h, read-out: Activity
# [7] = Growth inhibition of human OVCAR5 cells assessed as cell growth at 10^-8 M incubated for 48 hrs by sulforhodamine B assay; format: functional; conditions: OVCAR-5, 48 h, read-out: Activity
# [8] = Growth inhibition of human OVCAR3 cells incubated for 48 hrs by sulforhodamine B assay; format: functional; conditions: OVCAR-3, 48 h
# Summary of the method: (§2)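 Cells were plated at 5,000–40,000 per well according to doubling time and preincubated 24 h at 37 °C in 5% CO2; time-zero plates were then TCA-fixed. Five concentrations (10-fold or ½-log dilutions, DMSO stock) were incubated 48 h. Cells were TCA-fixed, stained with 0.4% SRB and read at 515 nm. GI50 was taken where [(Ti−Tz)/(C−Tz)]×100 = 50.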
# A549 = test: Growth inhibition of human A549/ATCC cells assessed as cell growth at 10^-6 M incubated for 48 hrs by sulforhodamine B assay; format: functional; conditions: A549, 48 h, read-out: Activity; summary of the method: as §1
# NCI/ADR-RES = test: Growth inhibition of human NCI/ADR-RES cells assessed as cell growth at 10^-5 M incubated for 48 hrs by sulforhodamine B assay; format: functional; conditions: read-out: Activity
# [9] = Growth inhibition of human SF295 cells assessed as cell growth at 10 uM incubated for 48 hrs by sulforhodamine B assay; format: functional; conditions: SF-295, 48 h, read-out: Activity
# [10] = Growth inhibition of human OVCAR3 cells assessed as cell growth at 10^-4 M incubated for 48 hrs by sulforhodamine B assay; format: functional; conditions: OVCAR-3, 48 h, read-out: Activity
# [11] = Growth inhibition of human MOLT4 cells incubated for 48 hrs by sulforhodamine B assay; format: functional; conditions: MOLT-4, 48 h; summary of the method: as §2
# MDA-MB-231 [12] = test: Growth inhibition of human MDA-MB-231 cells assessed as cell growth at 10^-4 M incubated for 48 hrs by sulforhodamine B assay; format: functional; conditions: MDA-MB-231, 48 h, read-out: Activity
# 786-0 [13] = test: Growth inhibition of human 786-0 cells assessed as cell growth at 10^-4 M incubated for 48 hrs by sulforhodamine B assay; format: functional; conditions: 786-0, 48 h, read-out: Activity; summary of the method: as §1
# MDA-MB-231 [14] = test: Growth inhibition of human MDA-MB-231 cells assessed as cell growth at 10^-7 M incubated for 48 hrs by sulforhodamine B assay; format: functional; conditions: MDA-MB-231, 48 h, read-out: Activity
# [15] = Growth inhibition of human SF539 cells assessed as cell growth at 10^-5 M incubated for 48 hrs by sulforhodamine B assay; format: functional; conditions: SF-539, 48 h, read-out: Activity
# [16] = Growth inhibition of human HOP92 cells assessed as cell growth at 10 uM incubated for 48 hrs by sulforhodamine B assay; format: functional; conditions: HOP-92, 48 h, read-out: Activity
# [17] = Growth inhibition of human Caki1 cells assessed as cell growth at 10^-5 M incubated for 48 hrs by sulforhodamine B assay; format: functional; conditions: CAKI-1, 48 h, read-out: Activity
# Summary of the method: (§3)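 Cells seeded at 5,000–40,000/well according to doubling time and preincubated 24 h at 37 °C, 5% CO2. Time-zero plates were TCA-fixed. DMSO concentrate was diluted in medium with 50 µg/ml gentamicin to give five concentrations (10-fold or ½ log steps), then exposed 48 h. Cells were TCA-fixed, stained with 0.4% SRB and read at 515 nm. Percent growth was taken against time-zero and control; GI50, TGI and LC50 derived.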
# [18] = Growth inhibition of human HCT15 cells assessed as cell growth at 10^-6 M incubated for 48 hrs by sulforhodamine B assay; format: functional; conditions: HCT-15, 48 h, read-out: Activity; summary of the method: as §3
# SK-MEL-2 = test: Growth inhibition of human SK-MEL-2 cells incubated for 48 hrs by sulforhodamine B assay; format: functional; conditions: SK-MEL-2, 48 h; summary of the method: as §2
# [19] = Growth inhibition of human HOP62 cells assessed as cell growth at 10^-8 M incubated for 48 hrs by sulforhodamine B assay; format: functional; conditions: HOP-62, 48 h, read-out: Activity
# [20] = read-out: LC50 (the source's name)
# [21] = read-out: pLC50 (the source's name) (converted)
structure (smiles),measurement,setting,value
c1ccc(-c2nc(Nc3ccc(-c4nc5ccccc5[nH]4)cc3)nc(N3CCOCC3)n2)cc1,growth at 10 µM,786-0 [1],-88%
same,growth at 0.1 µM,[2],103%
same,growth at 10 µM,[3],-90%
same,Activity,Albumin,20 nm
same,growth at 1 µM,[4],64%
same,growth at 1 µM,CCRF-CEM,32%
same,growth at 100 µM,Malme-3M,-54%
same,growth at 0.01 µM,786-0 [5],99%
same,growth at 0.1 µM,[6],98%
same,growth at 0.01 µM,[7],90%
same,GI50,[8]; read-out: GI50,1.52 µM
same,CC50,[8]; [20],5.83 µM
same,TGI,[8]; read-out: TGI,2.98 µM
same,GI50,[8]; read-out: pGI50 (converted),1.51 µM
same,CC50,[8]; [21],5.89 µM
same,TGI,[8]; read-out: pTGI (converted),2.95 µM
same,growth at 1 µM,A549,96%
same,growth at 10 µM,NCI/ADR-RES,-28%
same,growth at 10 µM,[9],-76.4%
same,growth at 100 µM,[10],-100%
same,GI50,[11]; read-out: GI50,1.33 µM
same,CC50,[11]; [20],9.35 µM
same,TGI,[11]; read-out: TGI,3.53 µM
same,GI50,[11]; read-out: pGI50 (converted),1.32 µM
same,CC50,[11]; [21],9.33 µM
same,TGI,[11]; read-out: pTGI (converted),3.55 µM
same,growth at 100 µM,MDA-MB-231 [12],-60%
same,growth at 100 µM,786-0 [13],-71%
same,growth at 0.1 µM,MDA-MB-231 [14],86%
same,growth at 10 µM,[15],-84%
same,growth at 10 µM,[16],-66.2%
same,growth at 10 µM,[17],-100%
same,growth at 1 µM,[18],13%
same,GI50,SK-MEL-2; read-out: GI50,1.97 µM
same,CC50,SK-MEL-2; [20],6.55 µM
same,TGI,SK-MEL-2; read-out: TGI,3.59 µM
same,GI50,SK-MEL-2; read-out: pGI50 (converted),1.95 µM
same,CC50,SK-MEL-2; [21],6.61 µM
same,TGI,SK-MEL-2; read-out: pTGI (converted),3.63 µM
same,growth at 0.01 µM,[19],92%
